In the library only some 2% were active in any assay of this set; here they are far more common.
AI-2 QS modul: modulates the Vibrio harveyi AI-2 quorum sensing system; Vibrio harveyi JMH597 AI-2 luminescence/OD600 ratio, 9 h; hits give low values; strain lacks LuxN and CqsS sensors; 0 = neutral-control median; hit rate 0.4% among 300,000; activity change, % at 7.5 µM; in the data active means activity change below about -75%, passing the limit was not always enough;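 further: luminescence divided by OD600 gain over 9 h not by final OD600 alone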
HIF activator: HIF pathway transcriptional activation | hit rate 0.32% among 300,000 | U2OS HRE-luciferase reporter, luminescence; normalized: DMSO 0%, desferrioxamine 100% | AID 1910 | activation, % at 7.5 µM (by protocol);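 active means mean activation of at least 10% of the iron chelator positive control signal, with at least half of replicates also reaching 10%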
ARNT-TACC3 inh: ARNT/TACC3 interaction disruption; Q9Y6A5; AlphaScreen His-ARNT PAS-B/GST-TACC3 binding, luminescence; TACC3 fragment carries E629A point mutation; inhibition, % at 9.99 µM; hit rate 0.66% among 390,000; AID 623870;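 active means mean inhibition of replicates at least 50% and at least half of replicates each reaching 50%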;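 further: 0% = complete ARNT plus TACC3 wells and 100% = ARNT alone without TACC3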
T cruzi repl: blocks replication of Trypanosoma cruzi; inhibition, % (no concentration beside the values); T. cruzi beta-gal in NIH3T3, luminescence, 90 h; hit rate 1.4% among 300,000; AID 1885;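 active means mean inhibition across valid replicates above about 55%, limit read from the data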;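 further: signal also drops with host cell toxicity which is not excluded here; 0% = plate median of DMSO wells and 100% = zero luminescence signal; higher percent means less beta-gal luminescence so fewer parasites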
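compound dosing = single 50 nL compound addition per well in DMSO | material = NIH/3T3 host cells with β-galactosidase reporter T. cruzi | input = 5,000 host fibroblasts per well | timing = ≥90 h infection period, 3 h prior cell attachment | read-out basis = percent inhibition of parasite-derived β-gal signal | detection = GalScreen β-gal luminescence, detergent lysis, 60 min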
ARNT Alpha ctr-1: counter-screen for ARNT/TACC3 inhibitors: AlphaScreen artifacts; AC50, µM (highest dose often 68 µM), for inactives: at the highest dose activity change, negative = signal decrease; hit rate 50% among 1,200; shares compounds with ARNT-TACC3 inh; His-ARNT PASB-GST AlphaScreen artifact counter-screen, luminescence; AID 651705;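 active means every separate test run was called active for a drop in luminescence, with AC50 within twice the top valid dose, actives reach about 71 µM in these data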
ARNT Alpha ctr-2: AlphaScreen artifact flagged for ARNT-TACC3 inhibitors | shares compounds with ARNT-TACC3 inh | Dual-tagged His-ARNT PASB-GST AlphaScreen artifact counter-screen | AC50, µM | hit rate 70% among 45 | AID 720564;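 active means luminescence drop, with half-maximal potency fitted within twice the sample's top valid dose, cut at about 70 µM in these data; inactive means the rest, including signal moving the wrong way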
Starred values were filed as active, the others as inactive; u = inconclusive; x = no result given; [ ] = remark or other dose.

SMILES	AI-2 QS modul	HIF activator	ARNT-TACC3 inh	T cruzi repl	ARNT Alpha ctr-1	others
C[C@H](CO)N1C[C@H](C)[C@H](CN(C)Cc2ccc3c(c2)OCO3)Oc2ccc(NC(=O)CCC(F)(F)F)cc2C1=O	x	x	-2.9	x	x
COc1ccccc1CNC(=O)CSc1ccc(-c2cccs2)nn1	18.3	0.2	14.9	1.8	x
CCCN1[C@@H]2c3ccc(/C=C/c4ccccc4)c(=O)n3C[C@@H]2[C@@H](CO)[C@@H]1C(=O)NCc1ccncn1	x	x	12.0	x	x
Cc1c(C(=O)N(C)C)sc2nc(-c3ccccn3)[nH]c(=O)c12	21.4	0.3	71.8*	-16.4	23µM*	ARNT Alpha ctr-2=15.3*
O=C(CSc1ccc(-c2ccccn2)nn1)Nc1cccc(F)c1	-0.2	5.3	74.0*	36.3	12.2µM*
CCOc1ccc(Nc2nc(N)nc(CN(C)C3CCCCC3)n2)cc1	6.7	0.6	62.6*	19.5	-10.5%
COc1ccc(-c2oc3cc(O)c(OC)c(O)c3c(=O)c2OC)cc1O	x	x	56.2*	x	-37.4%
NC1=NN=C(N2N=C(c3ccccc3)CC2(O)C(F)(F)F)n2ncnc2C1 (centres undefined)	5.6	-0.3	54.4*	-17.0	-1.0%
C[C@H]1CN([C@@H](C)CO)C(=O)Cc2cc(NC(=O)Nc3cccc4ccccc34)ccc2O[C@H]1CN(C)C(=O)Nc1ccccc1	x	x	-3.6	x	x
Cc1cc(=O)n(-c2ccc(O)cc2)[nH]1	-5.9	-0.3	14.7*	1.1	-9.8%
CCOc1cccc(/C=N/NC(=O)c2cc(-c3cccn3C)n[nH]2)c1O	64.7	3.0	51.1*	1.0	-30.5%
COCC(=O)N(C)C[C@@H]1Oc2cc(-c3ccc(F)cc3)ccc2S(=O)(=O)N([C@@H](C)CO)C[C@@H]1C	x	x	-7.5	x	x
CCc1ccc(NC(=S)N(Cc2cccnc2)Cc2ccco2)cc1	7.2	x	22.0	x	x
Cc1ccc(-c2cn(C[C@H]3CC[C@@H]([C@@H]4CC[C@H](Cn5cc(-c6ccc(C)cc6)nn5)O4)O3)nn2)cc1	12.3	0.1	-10.8	-16.5	x
CCN(CC)C(=O)CSc1nnc(-c2ccccn2)n1-c1ccc(C)c(C)c1	10.9	0.0	52.4*	-15.1	-9.0%
N/C(=N\NS(=O)(=O)c1ccccc1Cl)c1ccccn1	-8.6	1.6	55.3*	0.7	-9.0%
Cc1noc(C)c1NC(=O)Nc1ccc2c(c1)C(=O)N([C@H](C)CO)C[C@H](C)[C@H](CN(C)S(=O)(=O)c1cn(C)cn1)O2	x	x	3.5	x	x
Cc1[nH][nH]c(=O)c1C(c1ccc(Br)cc1)c1c(C)[nH][nH]c1=O	-7.6	-0.1	11.3*	-13.2	-2.1%
Oc1c(C(c2ccccn2)N2CCCCC2)cc(Cl)c2cccnc12 (centres undefined)	u	-0.2	68.9*	20.1	8.13µM*
C[C@@H]1CN([C@H](C)CO)S(=O)(=O)c2ccc(C#Cc3ccccn3)cc2O[C@@H]1CN(C)C(=O)C1CC1	x	x	50.8*	x	-5.1%[42 µM]
C[C@H]1CN([C@@H](C)CO)C(=O)c2cccc(NC(=O)c3ccc(-c4nccs4)cc3)c2O[C@H]1CN(C)S(=O)(=O)c1ccc(F)cc1	x	x	-2.1	x	x
O=C(COC(=O)c1ccc([N+](=O)[O-])s1)NCCc1ccccc1	x	x	50.4*	x	-19.0%
O=C(CSc1ccc(-c2ccccn2)nn1)Nc1nccs1	23.1	u	60.7*	-1.5	60.3µM*	ARNT Alpha ctr-2=4.66*
COc1cccc(C2NC(=S)NC3=C2CCc2ccccc23)c1 (centres undefined)	11.9	-0.4	3.8	3.6	x
COc1cccc(/C=N/NC(=O)CNC(=O)c2cccnc2)c1O	4.6	-0.7	59.4*	-7.0	2.5%
SMILES	AI-2 QS modul	HIF activator	ARNT-TACC3 inh	T cruzi repl	ARNT Alpha ctr-1	others
Cn1ccnc1-c1nc2ccccc2[nH]c1=O	10.8	0.1	71.4*	-13.5	-11.5%
O=C(N/N=C/c1ccc(OC(=O)c2ccc(Br)cc2)cc1)c1ccncc1	3.6	0.0	-1.6	-17.7	x
COc1ccc([Si](C)(C)[C@@H]2[C@@H](CCO)O[C@]3(C(=O)N4c5c(cc(OC)cc53)C(C)=CC4(C)C)[C@H]2C)cc1	x	x	52.1*	x	9.01µM*
c1ccc(CN2CCN(CCCNc3ccc4nnc(-c5ccccc5)n4n3)CC2)cc1	7.9	-0.4	56.7*	30.4	70.9µM*
COc1ccc(S(=O)(=O)Nc2cccc3c2O[C@@H](CN(C)S(=O)(=O)c2ccc(C)cc2)[C@H](C)CN([C@H](C)CO)C3=O)cc1	x	x	9.6	x	x
COc1ccccc1S(=O)(=O)N1CC[C@@H]2[C@H]1c1cc(-c3ccc(C#N)cc3)ccc1N[C@@H]2CO	x	x	-17.4	x	x
c1ccc(CSc2ccc(-c3ccccn3)nn2)nc1	0.4	2.7	63.6*	1.0	9.05µM*
CN1CCN(c2nc(-c3ccccn3)nnc2-c2ccccc2)CC1	x	x	x	x	0.545µM*
O=C(C[C@H]1CC[C@@H](NC(=O)NC2CCCCC2)[C@@H](CO)O1)NCc1ccc(F)cc1	x	x	18.0	x	x
COc1ccc(OC)c(CC(=O)Nc2ccc3c(c2)CCC3)c1	23.1	0.0	-10.4	6.5	x
c1ccc(-c2nnc(-c3ccccn3)nc2NCCc2ccccn2)cc1	x	x	x	x	1.77µM*
O=C(Nc1cc(S(=O)(=O)N2CCOCC2)ccc1N1CCOCC1)c1cccc(S(=O)(=O)N2CCCCC2)c1	5.7	-0.9	24.8	38.6	x
CC(C)=CCc1c(-c2ccc(O)cc2O)oc2cc3c(c(O)c2c1=O)C=CC(C)(C)O3	27.6	0.0	x	-5.4	x
COc1ccc(NC(=O)Nc2ccc3c(c2)C(=O)N([C@@H](C)CO)C[C@@H](C)[C@@H](CN(C)C(=O)NC(C)C)O3)cc1	x	x	-5.9	x	x
OCCN(Cc1cccnc1)Cc1ccccn1	x	x	69.5*	x	15.4µM*
Cc1ccccc1OCc1nc(-c2cccnc2)no1	-47.8	3.2	2.3	-7.1	x
COCCNC(=O)C[C@@H]1C[C@@H]2c3cc(NC(=O)NC4CCCCC4)ccc3O[C@@H]2[C@H](CO)O1	x	x	-8.8	x	x
COc1ccc(Nc2nc(N)nc(CN(C)C3CCCCC3)n2)cc1	8.9	1.5	55.7*	2.1	-9.7%
COc1cccc(/C=N/NC(=O)CNC(=O)c2ccncc2)c1O	23.3	-0.3	55.7*	-11.3	-11.8%
O=C(NCC1CCCN(Cc2cccc(OCCO)c2)C1)c1ccc(F)cc1 (centres undefined)	7.9	0.1	18.6	18.6	x
O=C(C[C@H]1C=C[C@@H](NC(=O)C2CCC2)[C@H](CO)O1)NCCCN1CCOCC1	x	x	-10.5	x	x
Cc1ccc(CNc2nc(-c3ccccn3)nnc2-c2ccccc2)cc1C	x	x	x	x	2.75µM*
Cc1[nH][nH]c(=O)c1C(c1ccc(-c2ccccc2C(=O)O)o1)c1c(C)[nH][nH]c1=O	31.9	-0.3	53.7*	-3.3	-12.4%
Cc1ccccc1OCCC(=O)Nc1cc(S(=O)(=O)N2CCCCC2)ccc1N1CCN(C)CC1	x	x	15.2	x	x
COc1ccccc1-c1ccc2n(c1=O)C[C@H]1[C@H](CO)[C@@H](C(=O)NCC3CC3)N(S(C)(=O)=O)[C@@H]21	x	x	-5.4	x	x

Screens deposited in PubChem by Broad Institute.
